Screening data: PubChem, several laboratories
Shown are actives, neighbours in structure and some others; about 3.6% of the full set was active somewhere.
Measles CPE: protection of cells from measles virus | 140,000 compounds, 1.5% hits | protection (pct of control), % at 4 µM | Measles virus-infected cells, CPE protection, absorbance; in the data active = protection mostly above about 24%, no sharp cut-off; inactive = mostly below about 26%
BB579 growth dn: yeast BB579 growth reduction in restrictive medium; S. cerevisiae BB579 growth, OD615, 48 h; inhibition, % at 10 µM; 140,000 compounds, 0.51% hits; AID 804;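 active = inhibition above a set limit, 3 SD over the mean compound inhibition, cut at about 44% in these data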
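Test system: DeaD yeast strain BB579 / Buffer or medium: restrictive glucose-based CSMM-D medium / Doses: single 10 µM dose / Schedule: 4 h cell preincubation, 48 h compound exposure, 30 °C humidified / Technique: culture absorbance at 615 nm / Controls: amphotericin B positive control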
RAM inhibit: inhibitors of the yeast RAM network; S. cerevisiae dse1pr::URA3 reporter, 5-FOA growth OD615, 2 d; analog-sensitive cbk1-as2 kinase mutant strain; inhibition, % at 50 µM; 190,000 compounds, 1.8% hits; AID 868;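 active = inhibition above a set limit, 3 SD over mean compound inhibition, cut at about 8.4% in these data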;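 note: 0% = DMSO-only wells with no growth and 100% = 10 µM 1-NA-PP1 full growth; inhibition rescues growth on 5-FOA so higher OD means more RAM inhibition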
Yeast life ext: extends the lifespan of yeast. S. cerevisiae growth with nicotinamide, OD615; deaD strain in restrictive glucose medium. inhibition of the nicotinamide effect, % at 10 µM. 130,000 compounds, 0.68% hits;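 active = inhibition above a set limit, placed 3 SD over the median of all compounds, cut at about 26% in these data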;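 note: 0% = nicotinamide-treated wells and 100% = cells grown without nicotinamide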
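Assay system: DeaD-strain S. cerevisiae. Medium: CSMM-D glucose medium, restrictive. Reagent: nicotinamide, 1.5 mM, co-present with compound. Compound: 10 µM single point, 0.25% DMSO. Schedule: culture preincubation 4 h, compound exposure 48 h, both 30 °C. Detection: absorbance at 615 nm.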
Starred values were filed as active, the others as inactive; . = no result shown.

SMILES	Measles CPE	BB579 growth dn	RAM inhibit	Yeast life ext
O=C(/C=C/c1ccccc1Cl)c1ccccc(=O)c1O	10	99*	1	-11
CCN(CC)CCNC(=O)c1c(O)c2cccc3c2n(c1=O)CCC3	9	-34	0	26
CC(=O)c1ccccc1OC(=O)COc1ccc(Cl)cc1C	.	.	1	.
CCCCC1=NN2CCS(=O)(=O)N=C2S1	.	.	0	.
COc1ccccc1NC(=O)C1=C(C)NC2=C(C(=O)CC(c3ccc(OC)c(OC)c3)C2)C1c1coc2ccccc2c1=O (configuration not stated)	2	-60	9.8*	5
Cc1cc(=O)[nH]c(SCc2nc3ccccc3s2)n1	9	46*	0	-13
COc1ccc(-c2[nH]ncc2CN2CCC(OCc3cccnc3)CC2)c(F)c1	.	.	1	.
COc1ccc(CNC(=O)C2CCC(CNc3nc(=S)[nH]c4ccccc34)CC2)cc1 (configuration not stated)	.	.	1	.
O=C(c1ccco1)n1nc(-c2ccccc2)nc1NCc1ccco1	5	-34	3	-3
Cc1ccc(C(=O)c2ccccc2C(=O)OCC(=O)Nc2cccc([N+](=O)[O-])c2)cc1	32	-28	6	-4
NS(=O)(=O)c1ccc(Nc2ccc3nonc3c2[N+](=O)[O-])cc1	.	.	-1	.
C=CCn1c(SCC(N)=O)nnc1-c1cccc(Br)c1	35*	-36	0	-8
O=C(O)c1cc2nc(-c3ccccc3)cc(-c3ccccc3)n2n1	.	.	-2	.
O=C(COC(=O)C(O)c1ccccc1)NC12CC3CC(CC(C3)C1)C2 (configuration not stated)	10	-10	0	-5
Cc1ccccc1OCC(=O)N1N=C(c2cccnc2)CC1(O)C(F)(F)F (configuration not stated)	13	7	0	-1
Cc1ccc(-n2c(O)c(C=Nc3ccccc3-c3n[nH]c(=S)[nH]c3=O)c3ccccc3c2=O)c(C)c1	.	.	11*	.
COc1ccc([N+](=O)[O-])cc1NC(=O)CSc1nc(C)cc(C)n1	2	-34	2	-1
Cc1cc(C(=O)CN2C(=O)NC3(CCCc4sccc43)C2=O)c(C)n1-c1ccc(Cl)cc1 (configuration not stated)	39*	-18	5	-1
O=C(Cn1cc(C(F)(F)F)ccc1=O)N/N=C/c1cccc(Cl)c1	9	-44	1	8
Cc1cccc2cc(CN(CC3CCCO3)C(=S)NCc3ccco3)c(=O)[nH]c12 (configuration not stated)	31*	-17	7	3
COC(=O)Cn1c2ccccc2c2nc(C)sc21	3	49*	0	-13
NS(=O)(=O)c1ccc(N2N=C(c3ccccc3)CC2c2ccc(F)cc2)cc1 (configuration not stated)	15	-27	4	1
O=C(NN1C(=O)c2ccccc2C1=O)C1C2CCCCC21 (configuration not stated)	29	-18	2	41*
Cc1cccc(C(=O)N[C@H](C(=O)Nc2ccc(C)c(S(=O)(=O)N(C)C)c2)C(C)C)c1	.	.	3	.
CCOC(=O)/C=C/C(=O)N1CCc2ccccc21	25*	-10	2	-8
SMILES	Measles CPE	BB579 growth dn	RAM inhibit	Yeast life ext
CCCCCCNC(=O)c1c(O)c2cccc3c2n(c1=O)CCC3	7	-55	1	24
COCCNC(=O)c1ccccc1NC(=O)CCSc1ccccc1	.	.	2	.
Cc1ccccc1-n1nnnc1Sc1nnnn1-c1ccccc1	19	-6	0	39*
Cc1sc(NC(=O)c2ccco2)c(C(c2cccnc2)N2CCN(c3ccc(F)cc3)CC2)c1C (configuration not stated)	2	-3	8.4*	0
Cc1ccc(NC(=O)C2CCCN(C(=O)c3ccc(Cl)cc3)C2)cc1S(=O)(=O)N1CCOCC1 (configuration not stated)	.	.	2	.
Cc1cccc(C)c1-n1c(SCC(=O)NCc2ccco2)nc2ccccc2c1=O	29	5	1	-17
N/C(Cc1ccc(Cl)c(Cl)c1)=N\OC(=O)c1cccs1	9	66*	0	-12
OCCN(/C=N/c1nc(-c2ccc(Br)cc2)cs1)CCO	32*	1	3	-12
Cc1ccc(/C(C#N)=C\c2cn(C)c3ccccc23)cc1	13	-60	8.9*	-4
Cc1ccn2cc(CNS(=O)(=O)c3ccc(Cl)s3)nc2c1	29*	-12	2	-11
COCCCn1c(SCC(=O)N2CCc3ccccc32)nnc1-c1ccco1	4	-1	8.6*	.
COc1ccc(-n2cc(-c3ccc(OC(F)F)cc3)[n+]3c2CCCCC3)cc1	.	.	2	.
CC(CCc1ccccc1)NC(=O)C1CCCN(c2nnc(-n3cccc3)s2)C1 (configuration not stated)	35*	-23	2	2
CCOc1ccc(NC(=O)C23CC4CC(C2)CC(c2ccccc2)(C4)C3)cc1	13	-60	8.6*	13
O=C(N/N=C/c1cccc([N+](=O)[O-])c1)c1cc2ccccc2o1	12	-14	5	9
COc1ccc(/C=C/C(=O)c2ccc3c4c(cccc24)CC3)cc1	7	-6	8.8*	-2
O=C1C2C3C=CC(C3)C2C(=O)N1CCN1CCN(Cc2ccc([N+](=O)[O-])cc2)CC1 (configuration not stated)	.	.	1	.
Cc1ccc2nc(SCc3cccc([N+](=O)[O-])c3)nc(C)c2c1	6	-27	11*	3
Cc1ccc(S(=O)(=O)N2CCC(=O)N(C(COCc3cccc(Cl)c3)C(C)C)CC2)cc1 (configuration not stated)	15	-34	8.6*	4
O=C(O)CCC(CNS(=O)(=O)c1ccccc1)C(F)(F)F (configuration not stated)	.	.	0	.
CCN(C(=O)CSc1nnc(-c2ccc(Cl)cc2)n1C)C1CCS(=O)(=O)C1 (configuration not stated)	.	.	0	.
Cc1cccc(Nc2nc(-c3ccccn3)cs2)n1	2	100*	-1	-25
CCOC(=O)c1c(C)nc2sc(C(=O)Nc3ccc(OC)cc3)c(N)c2c1-c1ccc(OC)cc1	4	-50	8.7*	-11
C/C(=N\O)C(=O)NCCN(C)C	18	12	1	5
O=C(NC1CCCCC1)N1CCC(n2cnc3ccccc32)CC1	76*	-20	2	-5
SMILES	Measles CPE	BB579 growth dn	RAM inhibit	Yeast life ext
Cc1occc1C(=O)NNC1=CC(=O)CC(C)(C)C1	6	-35	1	2
N#Cc1c(SCC(=O)O)nc(N2CCCCC2)c2c1CCCC2	5	-36	2	3
Cc1ccc(N=Cc2cccc(O)c2O)c(C)c1	42	97*	2	-21
CN1c2ccccc2C(C)(C)C12CC(c1ccc(S(=O)(=O)N3CCCCC3)cc1)=NO2 (configuration not stated)	63*	-34	3	6
CCn1cc(NC(=O)CCl)c(C)n1	.	.	2	.
Cc1ccc2nc(-c3ccccn3)cc(C(=O)NC3CCN(C)CC3)c2c1	67*	5	1	-19
Cc1ccc(Cl)cc1N1CCN(C(=O)COc2ccc(S(=O)(=O)NC(C)C)cc2)CC1	56*	10	1	-11
O=C(c1ccc(Cl)c(Cl)c1)N1CCC(=O)N(C(COCc2ccc(Cl)cc2)Cc2ccccc2)CC1 (configuration not stated)	25	-20	8	7
O=C(c1ccccc1)c1ccc2nc(-c3ccc(NC(=O)c4ccccc4Br)cc3)[nH]c2c1	4	-34	8.7*	0
Nc1nc(SCC(=O)NCc2ccccc2Cl)[nH]c(=O)c1NC(=O)c1ccccc1F	4	-26	3	2
